From ChEMBL document CHEMBL4732167, “Structure based design, synthesis, and biological evaluation of imidazole derivatives targeting dihydropteroate synthase enzyme” (Bioorg Med Chem Lett, 2021)
Converted amounts (≈) assume the structure as drawn.

Experiments:
Enterococcus = test: Antibacterial activity against vancomycin-resistant Enterococcus assessed as inhibition of bacterial growth; type: functional
Procedure, shortened: (§1)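 Growth inhibition of the drug-resistant strain was read out as the minimum inhibitory concentration (MIC), reported in µg/mL. The same protocol was also run on an ESBL strain.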

Bacteria = test: Antibacterial activity against ESBL-producing bacteria assessed as bacterial growth inhibition; type: functional
Procedure, shortened: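 Values are minimum inhibitory concentrations (MIC) in µg/mL, determined at an outside microbiology laboratory.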

Streptococcus pyogenes = test: Antibacterial activity against Streptococcus pyogenes MTCC 442 assessed as bacterial growth inhibition; type: functional
[1] = Antioxidant activity assessed as DPPH radical scavenging activity at 25 ug/ml (reference value: 22 to 40.2 %); type: functional; conditions: dose 25.0 µg/ml
Procedure, shortened: (§2)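 DPPH radical scavenging was measured at 0, 25, 50, 75 and 100 µg/ml of each compound. Ascorbic acid was the reference.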

Staphylococcus aureus [2] = test: Antibacterial activity against methicillin-resistant Staphylococcus aureus assessed as inhibition of bacterial growth; type: functional; procedure, shortened: as §1
Pseudomonas aeruginosa = test: Antibacterial activity against Pseudomonas aeruginosa MTCC 1688 assessed as bacterial growth inhibition; type: functional
Escherichia coli = test: Antibacterial activity against Escherichia coli MTCC 443 assessed as bacterial growth inhibition; type: functional
[3] = Antioxidant activity assessed as nitric oxide radical scavenging activity at 50 ug/ml (reference value: 25.8 to 41.6 %); type: functional; conditions: dose 50.0 µg/ml
Procedure, shortened: (§3)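 Nitric oxide radical scavenging was tested at 0, 25, 50, 75 and 100 µg/ml of compound.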

Aspergillus clavatus = test: Antifungal activity against Aspergillus clavatus MTCC 1323 assessed as fungal growth inhibition; type: functional
[4] = Antioxidant activity assessed as hydrogen peroxide radical scavenging activity at 75 ug/ml (reference value: 23.6 to 43.1 %); type: functional; conditions: dose 75.0 µg/ml
Procedure, shortened: (§4)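 Hydrogen peroxide scavenging was measured across a compound series of 0, 25, 50, 75 and 100 µg/ml.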

[5] = Antioxidant activity assessed as DPPH radical scavenging activity at 75 ug/ml (reference value: 22 to 40.2 %); type: functional; conditions: dose 75.0 µg/ml; procedure, shortened: as §2
[6] = Antioxidant activity assessed as hydrogen peroxide radical scavenging activity at 100 ug/ml (reference value: 23.6 to 43.1 %); type: functional; conditions: dose 100.0 µg/ml; procedure, shortened: as §4
[7] = Antioxidant activity assessed as nitric oxide radical scavenging activity at 75 ug/ml (reference value: 25.8 to 41.6 %); type: functional; conditions: dose 75.0 µg/ml; procedure, shortened: as §3
[8] = Antioxidant activity assessed as nitric oxide radical scavenging activity at 100 ug/ml (reference value: 25.8 to 41.6 %); type: functional; conditions: dose 100.0 µg/ml; procedure, shortened: as §3
Plasmodium falciparum = test: Antimalarial activity against Plasmodium falciparum assessed as parasite growth inhibition; type: functional, organism-based
[9] = Antioxidant activity assessed as hydrogen peroxide radical scavenging activity at 25 ug/ml (reference value: 23.6 to 43.1 %); type: functional; conditions: dose 25.0 µg/ml; procedure, shortened: as §4
[10] = Antioxidant activity assessed as DPPH radical scavenging activity at 100 ug/ml (reference value: 22 to 40.2 %); type: functional; conditions: dose 100.0 µg/ml; procedure, shortened: as §2
[11] = Antioxidant activity assessed as DPPH radical scavenging activity at 100 dilution; type: functional
Aspergillus niger = test: Antifungal activity against Aspergillus niger MTCC 282 assessed as fungal growth inhibition; type: functional
[12] = test system: Mycobacterium tuberculosis; test: Antibacterial activity against Mycobacterium tuberculosis H37Rv assessed as bacterial growth inhibition; type: functional
Candida albicans = test: Antifungal activity against Candida albicans MTCC 227 assessed as fungal growth inhibition; type: functional
[13] = Antioxidant activity assessed as hydrogen peroxide radical scavenging activity at 50 ug/ml (reference value: 23.6 to 43.1 %); type: functional; conditions: dose 50.0 µg/ml; procedure, shortened: as §4
[14] = Antioxidant activity assessed as DPPH radical scavenging activity at 50 ug/ml (reference value: 22 to 40.2 %); type: functional; conditions: dose 50.0 µg/ml; procedure, shortened: as §2
Staphylococcus aureus [15] = test: Antibacterial activity against Staphylococcus aureus MTCC 96 assessed as bacterial growth inhibition; type: functional
[16] = Antioxidant activity assessed as nitric oxide radical scavenging activity at 25 ug/ml (reference value: 25.8 to 41.6 %); type: functional; conditions: dose 25.0 µg/ml; procedure, shortened: as §3

For `CC(=O)c1c(C)nc(SCC(=O)Nc2ccc(OCc3ccc(F)cc3)cc2)n1-c1ccc(F)cc1`, which MIC (Enterococcus) is on record?
Its MIC is 125 µg/mL (≈ 246 µM).

And the MIC (Bacteria)?
The MIC was 250 µg/mL (≈ 493 µM).

What about the MIC (Streptococcus pyogenes) of the same compound?
Its MIC is 125 µg/mL (≈ 246 µM).

And the Activity [1]?
The Activity was 34.8%.

What about the MIC (Staphylococcus aureus [2]) of the same compound?
The MIC was 100 µg/mL (≈ 197 µM).

What about the MIC (Pseudomonas aeruginosa) of the same compound?
The MIC was 100 µg/mL (≈ 197 µM).

What about the MIC (Escherichia coli) of the same compound?
Its MIC is 125 µg/mL (≈ 246 µM).

What about the Activity [3] of the same compound?
The Activity was 60.4%.

What about the MFC (Aspergillus clavatus) of the same compound?
The MFC was 500 µg/mL (≈ 985 µM).

What about the Activity [4] of the same compound?
The Activity was 63.1%.

What about the Activity [5] of the same compound?
The Activity was 71.6%.

What about the Activity [6] of the same compound?
Its Activity is 71.2%.

What about the Activity [7] of the same compound?
Its Activity is 70.3%.

And the Activity [8]?
The Activity was 89.6%.

What about the IC50 (Plasmodium falciparum) of the same compound?
Its IC50 is 0.82 µg/mL (≈ 1.62 µM).

And the Activity [9]?
Its Activity is 46.1%.

What about the Activity [10] of the same compound?
The Activity was 89.4%.

What about the Activity [11] of the same compound?
Its Activity is 89.4%.

And the MFC (Aspergillus niger)?
The MFC was 1000 µg/mL (≈ 1970 µM).

What about the MIC [12] of the same compound?
Its MIC is 100 µg/mL (≈ 197 µM).

What about the MFC (Candida albicans) of the same compound?
Its MFC is 500 µg/mL (≈ 985 µM).

What about the Activity [13] of the same compound?
The Activity was 53.4%.

And the Activity [14]?
Its Activity is 56.4%.

And the MIC (Staphylococcus aureus [15])?
Its MIC is 62.5 µg/mL (≈ 123 µM).

And the Activity [16]?
Its Activity is 46.8%.

Which MIC (Enterococcus) does the source give for `CC(=O)c1c(C)nc(SCC(=O)Nc2ccc(OC(=O)c3cccs3)cc2)n1-c1ccc(F)cc1` here?
The MIC was 125 µg/mL (≈ 245 µM).

What about the MIC (Bacteria) of the same compound?
Its MIC is 125 µg/mL (≈ 245 µM).

What about the MIC (Streptococcus pyogenes) of the same compound?
Its MIC is 125 µg/mL (≈ 245 µM).

And the Activity [1]?
Its Activity is 44.3%.

What about the MIC (Staphylococcus aureus [2]) of the same compound?
Its MIC is 250 µg/mL (≈ 491 µM).

What about the MIC (Pseudomonas aeruginosa) of the same compound?
Its MIC is 62.5 µg/mL (≈ 123 µM).

And the MIC (Escherichia coli)?
The MIC was 100 µg/mL (≈ 196 µM).

What about the Activity [3] of the same compound?
The Activity was 59.3%.

What about the MFC (Aspergillus clavatus) of the same compound?
Its MFC is 250 µg/mL (≈ 491 µM).

And the Activity [4]?
Its Activity is 67.6%.

What about the Activity [5] of the same compound?
Its Activity is 65.4%.

And the Activity [6]?
Its Activity is 79.6%.

What about the Activity [7] of the same compound?
Its Activity is 79.5%.

And the Activity [8]?
Its Activity is 89.1%.

What about the IC50 (Plasmodium falciparum) of the same compound?
The IC50 was 1.14 µg/mL (≈ 2.24 µM).

And the Activity [9]?
Its Activity is 48.6%.

And the Activity [10]?
The Activity was 89.6%.

What about the Activity [11] of the same compound?
The Activity was 89.6%.

And the MFC (Aspergillus niger)?
Its MFC is 500 µg/mL (≈ 981 µM).

And the MIC [12]?
The MIC was 100 µg/mL (≈ 196 µM).

And the MFC (Candida albicans)?
The MFC was 500 µg/mL (≈ 981 µM).

And the Activity [13]?
Its Activity is 59.3%.

And the Activity [14]?
Its Activity is 51.4%.

And the MIC (Staphylococcus aureus [15])?
The MIC was 125 µg/mL (≈ 245 µM).

And the Activity [16]?
The Activity was 50.6%.
